Common to all, as to assay type: functional, cell-based
Assay [1] concerns the target T1, Extracellular calcium-sensing receptor (Rattus norvegicus) (UniProt P48442).
T1 sequence (whole entry): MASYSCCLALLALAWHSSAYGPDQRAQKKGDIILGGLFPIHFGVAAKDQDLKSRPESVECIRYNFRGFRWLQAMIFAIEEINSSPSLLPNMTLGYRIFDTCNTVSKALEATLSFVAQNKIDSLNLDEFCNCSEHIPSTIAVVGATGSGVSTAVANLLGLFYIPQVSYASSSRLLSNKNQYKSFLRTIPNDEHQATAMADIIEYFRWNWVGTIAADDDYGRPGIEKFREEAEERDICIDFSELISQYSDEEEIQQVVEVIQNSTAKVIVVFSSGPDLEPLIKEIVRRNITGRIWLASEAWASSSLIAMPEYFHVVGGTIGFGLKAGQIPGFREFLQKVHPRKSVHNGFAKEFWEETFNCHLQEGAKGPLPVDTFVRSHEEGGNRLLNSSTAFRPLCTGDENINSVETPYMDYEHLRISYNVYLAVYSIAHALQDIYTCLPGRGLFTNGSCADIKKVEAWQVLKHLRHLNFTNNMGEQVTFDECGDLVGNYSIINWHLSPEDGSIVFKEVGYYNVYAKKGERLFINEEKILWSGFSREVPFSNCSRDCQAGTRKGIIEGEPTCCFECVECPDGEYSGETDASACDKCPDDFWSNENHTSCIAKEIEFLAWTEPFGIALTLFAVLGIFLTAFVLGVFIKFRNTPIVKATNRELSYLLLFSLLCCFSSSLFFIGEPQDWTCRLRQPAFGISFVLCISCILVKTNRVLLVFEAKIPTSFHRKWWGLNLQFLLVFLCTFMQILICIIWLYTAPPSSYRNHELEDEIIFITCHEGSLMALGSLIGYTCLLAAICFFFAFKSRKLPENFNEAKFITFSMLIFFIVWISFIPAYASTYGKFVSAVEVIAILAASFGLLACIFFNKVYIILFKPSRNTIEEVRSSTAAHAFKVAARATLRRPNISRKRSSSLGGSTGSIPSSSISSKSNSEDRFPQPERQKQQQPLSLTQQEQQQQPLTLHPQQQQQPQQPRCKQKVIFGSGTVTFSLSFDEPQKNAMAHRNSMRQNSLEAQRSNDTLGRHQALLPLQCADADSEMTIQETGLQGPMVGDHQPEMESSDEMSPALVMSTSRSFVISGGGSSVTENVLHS
As to the kind of experiment: Maximal stimulation of [3H]-inositol phosphates production in CHO cells expressing rat Calcium sensing receptor (CaSR) at 10 mM [Ca2+]. In a few lines: (§1)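 CHO cells stably transfected with rat brain CaSR, grown in basal Ham's F-12 (0.3 mM Ca2+, 0.6 mM Mg2+), prelabelled overnight with 0.5 µCi/mL myo-[3H]inositol. Drugs were made as 10 mM ethanol stocks, diluted in basal medium, and incubated at 37 °C with 2 mM extracellular Ca2+. Read-out is [3H]IP accumulation as % of the 10 mM Ca2+ maximal response. Two to five independent experiments in triplicate, mean ± SEM.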

Assay [2] deals with T2, Extracellular calcium-sensing receptor (Homo sapiens, UniProt P41180).
T2 sequence (P41180 whole entry): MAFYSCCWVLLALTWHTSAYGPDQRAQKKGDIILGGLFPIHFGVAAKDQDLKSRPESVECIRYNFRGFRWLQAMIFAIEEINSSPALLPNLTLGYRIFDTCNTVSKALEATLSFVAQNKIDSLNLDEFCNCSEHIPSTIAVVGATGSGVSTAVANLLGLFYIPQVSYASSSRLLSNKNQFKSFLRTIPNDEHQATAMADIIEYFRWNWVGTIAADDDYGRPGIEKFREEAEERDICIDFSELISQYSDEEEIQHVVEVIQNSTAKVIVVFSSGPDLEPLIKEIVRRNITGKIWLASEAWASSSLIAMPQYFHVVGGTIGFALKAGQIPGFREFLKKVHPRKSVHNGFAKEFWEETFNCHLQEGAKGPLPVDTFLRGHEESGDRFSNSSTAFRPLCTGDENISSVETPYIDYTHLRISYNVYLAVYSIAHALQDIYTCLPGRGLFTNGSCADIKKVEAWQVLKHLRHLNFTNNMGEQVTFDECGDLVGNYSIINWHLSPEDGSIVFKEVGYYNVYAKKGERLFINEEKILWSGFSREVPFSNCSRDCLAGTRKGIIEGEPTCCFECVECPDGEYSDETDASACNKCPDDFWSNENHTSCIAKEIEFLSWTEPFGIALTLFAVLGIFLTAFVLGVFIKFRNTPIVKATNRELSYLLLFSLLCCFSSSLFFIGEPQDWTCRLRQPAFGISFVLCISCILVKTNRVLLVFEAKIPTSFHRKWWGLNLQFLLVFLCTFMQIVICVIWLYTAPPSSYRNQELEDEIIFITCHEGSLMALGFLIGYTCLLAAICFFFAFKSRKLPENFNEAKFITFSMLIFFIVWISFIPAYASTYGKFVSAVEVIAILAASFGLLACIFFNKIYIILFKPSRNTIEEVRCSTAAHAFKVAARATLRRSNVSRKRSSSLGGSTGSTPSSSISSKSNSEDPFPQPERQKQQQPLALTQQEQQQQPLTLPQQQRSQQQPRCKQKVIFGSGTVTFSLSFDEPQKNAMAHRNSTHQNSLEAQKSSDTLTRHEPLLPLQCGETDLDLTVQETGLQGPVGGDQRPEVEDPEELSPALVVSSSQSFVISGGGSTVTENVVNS
As to the kind of experiment: Ability to stimulate [3H]inositol phosphates accumulation in HEK293 cells expressing the human calcium sensing receptor (CaSR) at 2 mM [Ca2+]. An outline of the steps: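 HEK293 cells transiently expressing human CaSR, prelabelled with myo-[3H]inositol. Increasing drug concentrations were applied in the presence of 2 mM extracellular Ca2+. [3H]IP accumulation is expressed as % of the 10 mM Ca2+ response, and EC50 and maximal stimulation come from the dose-response curve. Three to five independent experiments in triplicate.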

In assay [3] the target is T3, Extracellular calcium-sensing receptor (Rattus norvegicus, UniProt P48442).
T3 sequence (P48442 whole entry): T1 sequence (whole entry)
Kind of assay: Ability to stimulate [3H]inositol phosphates accumulation in CHO cells expressing rat Calcium sensing receptor (CaSR) at 2 mM [Ca2+]. An outline of the steps:
as §1

As usually defined, the EC50 is the concentration at which the effect is half-maximal.

The structures appear in SMILES notation.

`CC(NCc1cc2cc(Cl)ccc2[nH]1)c1cccc2ccccc12` (centres undefined): the Accumulation in assay [1] came to 60%.

`C[C@@H](NCc1cc2ccccc2[nH]1)c1cccc2ccccc12`: the EC50 in assay [2] turned out to be 310 nM; in assay [3], 1000 nM. In assay [1], the Accumulation is 117%.

With `C[C@H](NCc1cc2ccccc2[nH]1)c1cccc2ccccc12`, in assay [1], the Accumulation came to 32%. In the case of `COc1cc2cc(CNC(C)c3cccc4ccccc34)[nH]c2cc1OC` (centres undefined), the Accumulation in assay [1] was 34%. In the case of `CC(NCC(Cc1ccccc1)NCc1ccccc1)c1cccc2ccccc12` (centres undefined), the Accumulation in assay [1] was 80%. In the case of `CC(NCc1cc2ccccc2[nH]1)c1cccc2ccccc12` (racemic), in assay [1], the Accumulation was found to be 103%. Further, the concentration for a half-maximal effect (EC50) in assay [3] is 1300 nM. For the molecule `COc1ccc2[nH]c(CNC(C)c3cccc4ccccc34)cc2c1` (centres undefined), in assay [1], the Accumulation was determined as 55%. Take `COc1ccc(S(=O)(=O)n2c(CNC(C)c3cccc4ccccc34)cc3ccccc32)cc1OC` (centres undefined): the Accumulation in assay [1] was found to be 54%. Consider `COc1ccc(CNC(CNC(C)c2cccc3ccccc23)Cc2ccccc2)cc1OC` (centres undefined), for which, in assay [1], the Accumulation turned out to be 74%. In the case of `CC(NCC(Cc1ccccc1)NCc1ccccc1Cl)c1cccc2ccccc12` (centres undefined), the Accumulation in assay [1] came to 98%. Take `CC(NCC(Cc1ccccc1)NCc1cccc(Cl)c1)c1cccc2ccccc12` (centres undefined): the Accumulation in assay [1] worked out at 78%. Regarding `CC(NCc1cc2ccccc2n1C)c1cccc2ccccc12` (centres undefined), in assay [1], the Accumulation came out at 79%. On to `CC(NC(=O)c1cc2ccccc2[nH]1)c1cccc2ccccc12` (centres undefined), for which the Accumulation in assay [1] worked out at 2%.

For the molecule `COc1ccc(CNC(CNC(C)c2cccc3ccccc23)Cc2ccccc2)cc1` (centres undefined), in assay [1], the Accumulation was 80%. For the molecule `CC(NCC(Cc1ccccc1)NCc1ccc(F)cc1)c1cccc2ccccc12` (centres undefined), in assay [1], the Accumulation was found to be 95%. For `CC(NCc1cc2cc(F)ccc2[nH]1)c1cccc2ccccc12` (centres undefined), in assay [1], the Accumulation amounted to 87%.

The values above are taken from ChEMBL document CHEMBL1147450, “N2-benzyl-N1-(1-(1-naphthyl)ethyl)-3-phenylpropane-1,2-diamines and conformationally restrained indole analogues: development of calindol as a new calcimimetic acting at the calcium sensing receptor” (Bioorg Med Chem Lett, 2004).
